{"source": "ChEMBL document CHEMBL4382232", "about": "“Grayanane Diterpenoid Glucosides from the Leaves of Rhododendron micranthum and Their Bioactivities Evaluation” (2018)", "key": {"A549": {"system": "A549", "test": "Cytotoxicity against human A549 cells at 40 uM after 48 hrs by MTT assay", "format": "functional, cell-based"}, "SMMC-7721": {"system": "SMMC-7721", "test": "Cytotoxicity against human SMMC7721 cells at 40 uM after 48 hrs by MTT assay", "format": "functional, cell-based"}, "SW480": {"system": "SW480", "test": "Cytotoxicity against human SW480 cells at 40 uM after 48 hrs by MTT assay", "format": "functional, cell-based"}, "Mus musculus [1]": {"system": "Mus musculus", "test": "Antinociceptive activity in Kunming mouse model of acetic-acid-induced writhing assessed as inhibition of writhing numbers at 1 mg/kg measured for 30 mins relative to control", "format": "functional", "conditions": "0.5 h", "method_in_brief": "(§1)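 Acetic-acid-induced writhing model in Kunming mice (10 per group); doses 0.2, 1.0 and 5.0 mg/kg; vehicle-treated and morphine positive-control groups; inhibition of writhing relative to vehicle; mean ± SEM; one-way ANOVA with Bonferroni test. Animal work approved by institutional ethics committee.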"}, "Mus musculus [2]": {"system": "Mus musculus", "test": "Antinociceptive activity in Kunming mouse model of acetic-acid-induced writhing assessed as inhibition of writhing numbers at 5 mg/kg measured for 30 mins relative to control", "format": "functional", "conditions": "0.5 h", "method_in_brief": "as §1"}, "MCF7": {"system": "MCF7", "test": "Cytotoxicity against human MCF7 cells at 40 uM after 48 hrs by MTT assay", "format": "functional, cell-based"}, "HL-60": {"system": "HL-60", "test": "Cytotoxicity against human HL60 cells at 40 uM after 48 hrs by MTT assay", "format": "functional, cell-based"}, "RAW264.7": {"system": "RAW264.7", "test": "Anti-inflammatory activity in mouse RAW264.7 cells assessed as inhibition of LPS-induced NO production at 40 uM", "format": "functional, cell-based"}, "[3]": {"target": "T1, Tyrosine-protein phosphatase non-receptor type 1 (Homo sapiens) (UniProt P18031)", "T1 sequence (whole entry)": "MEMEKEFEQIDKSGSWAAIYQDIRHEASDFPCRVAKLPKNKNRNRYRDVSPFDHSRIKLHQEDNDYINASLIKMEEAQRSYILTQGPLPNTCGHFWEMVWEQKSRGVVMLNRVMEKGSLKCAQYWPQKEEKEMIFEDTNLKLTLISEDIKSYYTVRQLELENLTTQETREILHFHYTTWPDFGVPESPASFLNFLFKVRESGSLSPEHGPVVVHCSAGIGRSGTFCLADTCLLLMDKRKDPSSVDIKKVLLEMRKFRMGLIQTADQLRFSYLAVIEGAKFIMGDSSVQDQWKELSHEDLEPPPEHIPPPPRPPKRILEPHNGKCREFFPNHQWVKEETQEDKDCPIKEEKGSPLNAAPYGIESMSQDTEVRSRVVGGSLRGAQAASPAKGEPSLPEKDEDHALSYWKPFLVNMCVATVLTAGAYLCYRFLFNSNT", "test": "Inhibition of recombinant human PTP1B at 40 uM using pNPP as substrate preincubated for 10 mins followed by substrate addition and measured after 30 mins at 5 mins time interval for 30 mins"}, "Mus musculus [4]": {"system": "Mus musculus", "test": "Antinociceptive activity in Kunming mouse model of acetic-acid-induced writhing assessed as inhibition of writhing numbers at 0.2 mg/kg measured for 30 mins relative to control", "format": "functional", "conditions": "0.5 h", "method_in_brief": "as §1"}}, "note": "Calls of active or inactive are those of the source. The calls are words filed in the database; no cut-off is given here.", "data": [{"smiles": "C=C1[C@H]2C[C@H](O[C@@H]3O[C@H](CO)[C@@H](O)[C@H](O)[C@H]3O)C(C)(C)[C@]2(O)CC[C@@]23C[C@@H](CC[C@@H]12)[C@](C)(O)C3", "values": [{"measurement": "Activity", "setting": "A549", "value": "inactive"}, {"measurement": "Activity", "setting": "SMMC-7721", "value": "inactive"}, {"measurement": "Activity", "setting": "SW480", "value": "inactive"}, {"measurement": "inhibition in vivo at 1 mg/kg", "setting": "Mus musculus [1]", "value": 58.7, "unit": "%"}, {"measurement": "inhibition in vivo at 5 mg/kg", "setting": "Mus musculus [2]", "value": 82.3, "unit": "%"}, {"measurement": "Activity", "setting": "MCF7", "value": "inactive"}, {"measurement": "Activity", "setting": "HL-60", "value": "inactive"}, {"measurement": "inhibition", "setting": "RAW264.7", "value": "inactive"}, {"measurement": "inhibition", "setting": "[3]", "value": "inactive"}, {"measurement": "inhibition in vivo at 0.2 mg/kg", "setting": "Mus musculus [4]", "value": 46.1, "unit": "%"}]}]}
